Measurements: ChEMBL document CHEMBL2380202, “Identification of substituted 2-thio-6-oxo-1,6-dihydropyrimidines as inhibitors of human lactate dehydrogenase” (Bioorg Med Chem Lett, 2013)
≈ marks a conversion by molar mass, not a printed value. Calls of active or inactive are those of the source. The calls are words filed in the database; no cut-off is given here.

How the values were obtained:
[1] = biological target: L-lactate dehydrogenase B chain (Homo sapiens, UniProt P07195); assay: Inhibition of human recombinant carboxy-terminal his-tagged LDHB (1 to 333) expressed in insect cells using pyruvate as substrate after 10 mins by UV endpoint analysis
[2] = biological target: T1, L-lactate dehydrogenase A chain (Homo sapiens, UniProt P00338); assay: Binding affinity to human recombinant carboxy-terminal avi-tagged LDHA (1 to 331) expressed in Escherichia coli by surface plasmon resonance analysis presence of NADH
Method in brief: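 SPR with NADH present; twofold dilution series of analyte injections; K_D obtained by fitting kinetics or the equilibrium dose response; arithmetic mean of 2 separate runs.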

[3] = biological target: T1, L-lactate dehydrogenase A chain; assay: Inhibition of human recombinant carboxy-terminal his-tagged LDHA (1 to 331) expressed in Escherichia coli using pyruvate as substrate after 10 mins by UV endpoint analysis
[4] = Aqueous solubility of the compound in PBS buffer at pH 7.2 at 100 uM after 24 hrs; format: physicochemical
Method in brief: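 Aqueous solubility estimated from a high-throughput assay; single determination (n = 1).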

[5] = Clearance in human liver microsomes at 1 uM up to 60 mins; format: ADME, Microsome
Method in brief: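 Human liver microsome stability, single determination (n = 1); in vitro result extrapolated to in vivo clearance, classed stable below 6.2 and labile above 15.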

[6] = biological target: T2, Malate dehydrogenase, mitochondrial (Homo sapiens, UniProt P40926); assay: Inhibition of human recombinant carboxy-terminal his-tagged MDH-2 (20 to 338) expressed in Escherichia coli using oxaloacetic acid as substrate after 10 mins by UV endpoint analysis
T2 sequence (P40926 whole entry): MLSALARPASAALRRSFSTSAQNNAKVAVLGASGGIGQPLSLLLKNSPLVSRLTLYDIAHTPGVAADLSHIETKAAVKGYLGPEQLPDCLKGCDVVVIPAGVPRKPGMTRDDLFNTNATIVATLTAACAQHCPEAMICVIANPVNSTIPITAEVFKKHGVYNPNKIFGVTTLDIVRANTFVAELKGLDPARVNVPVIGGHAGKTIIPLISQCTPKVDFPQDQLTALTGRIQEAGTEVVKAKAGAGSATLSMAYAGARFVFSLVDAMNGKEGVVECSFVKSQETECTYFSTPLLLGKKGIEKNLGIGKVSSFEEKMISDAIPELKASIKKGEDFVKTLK
Method in brief: (§1)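 Biochemical enzyme inhibition; reported as the arithmetic mean of 2 separate runs (n = 2).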

[7] = biological target: T3, Malate dehydrogenase, cytoplasmic (Homo sapiens, UniProt P40925); assay: Inhibition of human recombinant carboxy-terminal his-tagged MDH-1 (3 to 334) expressed in Escherichia coli using oxaloacetic acid as substrate after 10 mins by UV endpoint analysis; method in brief: as §1
T3 sequence (P40925 whole entry): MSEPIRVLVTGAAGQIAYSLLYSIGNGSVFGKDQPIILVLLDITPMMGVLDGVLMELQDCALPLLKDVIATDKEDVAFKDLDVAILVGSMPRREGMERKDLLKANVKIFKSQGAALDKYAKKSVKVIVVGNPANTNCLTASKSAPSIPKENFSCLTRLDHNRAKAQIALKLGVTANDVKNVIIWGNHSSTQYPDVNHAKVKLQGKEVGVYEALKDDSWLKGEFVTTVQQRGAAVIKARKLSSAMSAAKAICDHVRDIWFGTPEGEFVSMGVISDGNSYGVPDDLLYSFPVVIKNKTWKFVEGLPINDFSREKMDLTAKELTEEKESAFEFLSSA

[8] = biological target: T1, L-lactate dehydrogenase A chain; assay: Binding affinity to human recombinant carboxy-terminal avi-tagged LDHA (1 to 331) expressed in Escherichia coli by surface plasmon resonance analysis absence of NADH
Method in brief: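 SPR run without NADH; analyte injected as a twofold dilution series; K_D estimated relative to a control; mean of 2 separate runs.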

[9] = biological target: T1, L-lactate dehydrogenase A chain; assay: Inhibition of human recombinant carboxy-terminal his-tagged LDHA (1 to 331) expressed in Escherichia coli using pyruvate as substrate after 10 mins by MS endpoint analysis; method in brief: as §1
[10] = biological target: L-lactate dehydrogenase (Homo sapiens) (UniProt V9HWB9); assay: Inhibition of LDH in human HCC1954 cells assessed as lactate accumulation up to 50 uM after 6 hrs; format: cell-based

L-lactate dehydrogenase B chain, sequence (P07195 whole entry): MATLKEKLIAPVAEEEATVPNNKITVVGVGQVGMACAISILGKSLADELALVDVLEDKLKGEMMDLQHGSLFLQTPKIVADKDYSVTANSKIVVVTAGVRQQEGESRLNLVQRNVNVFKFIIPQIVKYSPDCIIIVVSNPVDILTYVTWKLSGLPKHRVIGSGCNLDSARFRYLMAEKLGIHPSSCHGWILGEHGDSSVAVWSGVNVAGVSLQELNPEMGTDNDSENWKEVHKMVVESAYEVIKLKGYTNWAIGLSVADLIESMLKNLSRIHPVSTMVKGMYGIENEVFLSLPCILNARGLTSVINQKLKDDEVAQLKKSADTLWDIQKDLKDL

Compound	IC50 [1]	Kd [2]	IC50 [3]	further results
N#Cc1c(-c2ccc(Cl)cc2)nc(SCC(=O)Nc2cccc(Cl)c2)[nH]c1=O	> 100 µM	386 µM	55.8 µM	
CNS(=O)(=O)c1ccc(NC(=O)CSc2nc(-c3ccc(Cl)cc3)c(C#N)c(=O)[nH]2)cc1	> 100 µM	532 µM	> 100 µM	
CCC(Sc1nc(-c2ccc(Cl)cc2)c(C#N)c(=O)[nH]1)C(=O)Nc1ccc(S(N)(=O)=O)cc1 (racemic)	2.4 µM	3 µM	0.65 µM	solubility at 24 h, 100 µM [4]: 136 µM (≈ 68.5 µg/mL); CLhep predicted at 1 µM [5]: 2.8 mL/min/kg
N#Cc1c(-c2ccc(Cl)cc2)nc(SCC(=O)Nc2ccc(S(N)(=O)=O)cc2)[nH]c1=O		6.1 µM	8.8 µM	CLhep predicted at 1 µM [5]: 5.3 mL/min/kg; IC50 [6]: > 10 µM; IC50 [7]: > 10 µM; Kd [8]: 384 µM; IC50 [9]: 1.9 µM
Cc1ccc(NC(=O)CSc2nc(-c3ccc(Cl)cc3)c(C#N)c(=O)[nH]2)cc1Cl		466 µM	27.6 µM	
COc1ccccc1NC(=O)CSc1nc(-c2ccc(Cl)cc2)c(C#N)c(=O)[nH]1		1110 µM	> 100 µM	
CC(C)c1ccc(NC(=O)CSc2nc(-c3ccc(Cl)cc3)c(C#N)c(=O)[nH]2)cc1		552 µM	22.6 µM	
CC(Sc1nc(-c2ccccc2)cc(=O)[nH]1)C(=O)Nc1ccc(S(N)(=O)=O)cc1 (racemic)			> 100 µM	
COc1ccc(CNC(=O)c2cc(=O)c3c(O)cc(OCCc4ccc(NC(=O)C(=O)O)c(OC)c4)cc3o2)cc1				IC50 [6]: 8.48 µM; IC50 [7]: 6.78 µM
CC(Sc1nc(-c2ccc(Cl)c(F)c2)c(C#N)c(=O)[nH]1)C(=O)Nc1ccc(S(N)(=O)=O)cc1 (racemic)	2.3 µM	2.9 µM	0.71 µM	inhibition [10]: inactive; solubility at 24 h, 100 µM [4]: 64 µM (≈ 32.5 µg/mL); CLhep predicted at 1 µM [5]: 3.4 mL/min/kg
CCC(Sc1nc(-c2cccc(OC)c2)c(C#N)c(=O)[nH]1)C(=O)Nc1ccc(S(N)(=O)=O)cc1 (racemic)	7.7 µM	8.9 µM	7.4 µM	CLhep predicted at 1 µM [5]: 6.9 mL/min/kg
CC(Sc1ncc(C#N)c(=O)[nH]1)C(=O)Nc1ccc(S(N)(=O)=O)cc1 (racemic)			12.5 µM	
N#Cc1c(-c2ccc(Cl)cc2)nc(SCC(=O)Nc2ccc(Cl)cc2)[nH]c1=O	> 100 µM	570 µM	55.7 µM	
COc1ccc(NC(=O)CSc2nc(-c3ccc(Cl)cc3)c(C#N)c(=O)[nH]2)cc1Cl	> 100 µM	640 µM	26.5 µM	
CCc1ccccc1NC(=O)CSc1nc(-c2ccc(Cl)cc2)c(C#N)c(=O)[nH]1		1210 µM	> 100 µM	
CC(Sc1nc(-c2ccc(Cl)cc2)c(C#N)c(=O)[nH]1)C(=O)Nc1ccc(S(N)(=O)=O)cc1 (racemic)	3 µM	2.2 µM	0.48 µM	inhibition [10]: inactive; solubility at 24 h, 100 µM [4]: 58 µM (≈ 28.4 µg/mL); CLhep predicted at 1 µM [5]: 2.6 mL/min/kg
CC(Sc1nc(-c2ccc(Cl)c(Cl)c2)c(C#N)c(=O)[nH]1)C(=O)Nc1ccc(S(N)(=O)=O)cc1 (racemic)	3.7 µM	5.1 µM	0.75 µM	inhibition [10]: inactive; solubility at 24 h, 100 µM [4]: 30 µM (≈ 15.7 µg/mL); CLhep predicted at 1 µM [5]: 2.6 mL/min/kg
Cc1cccc(NC(=O)CSc2nc(-c3ccc(Cl)cc3)c(C#N)c(=O)[nH]2)c1C		1060 µM	> 100 µM	
Cc1ccccc1NC(=O)CSc1nc(-c2ccc(Cl)cc2)c(C#N)c(=O)[nH]1		1010 µM	> 100 µM	
NC(=O)C(=O)O [OXAMATE]	33.8 µM			
Cc1c(Cl)cccc1NC(=O)CSc1nc(-c2ccc(Cl)cc2)c(C#N)c(=O)[nH]1	> 100 µM	462 µM	50.2 µM	
Cc1ccc(NC(=O)CSc2nc(-c3ccc(Cl)cc3)c(C#N)c(=O)[nH]2)cc1C	> 100 µM	552 µM	38.6 µM	
N#Cc1c(-c2ccc(Cl)cc2)nc(SCC(=O)Nc2ccc(F)c(Cl)c2)[nH]c1=O	> 100 µM	314 µM	46.8 µM	
COc1cccc(-c2nc(SCC(=O)Nc3ccc(S(N)(=O)=O)cc3)[nH]c(=O)c2C#N)c1		38.4 µM	42.4 µM	
N#Cc1c(-c2ccccc2)nc(SCC(=O)Nc2ccc(S(N)(=O)=O)cc2)[nH]c1=O		15.4 µM	12.1 µM	
